What was measured:
[1] = molecular target: Dual specificity tyrosine-phosphorylation-regulated kinase 1B (Homo sapiens, UniProt Q9Y463); experiment: Inhibition of recombinant full length human Dyrk1B expressed in Baculovirus expression system using KKISGRLSPIMTEQ as substrate in presence of ATP
HeLa [2] = experiment: Cytotoxicity against human HeLa cells after 5 days by MTT assay; type: functional, cell-based; settings: 120 h
[3] = molecular target: Casein kinase I isoform delta (Homo sapiens) (UniProt P48730); experiment: Inhibition of recombinant human CK1delta expressed in Baculovirus expression system at 2 uM by Z'-LYTE assay
[4] = molecular target: T1, Serine/threonine-protein kinase haspin (Homo sapiens) (UniProt Q8TF76); experiment: Inhibition of recombinant human Haspin expressed in Baculovirus expression system at 2 uM by Adapta assay
T1 sequence (whole entry): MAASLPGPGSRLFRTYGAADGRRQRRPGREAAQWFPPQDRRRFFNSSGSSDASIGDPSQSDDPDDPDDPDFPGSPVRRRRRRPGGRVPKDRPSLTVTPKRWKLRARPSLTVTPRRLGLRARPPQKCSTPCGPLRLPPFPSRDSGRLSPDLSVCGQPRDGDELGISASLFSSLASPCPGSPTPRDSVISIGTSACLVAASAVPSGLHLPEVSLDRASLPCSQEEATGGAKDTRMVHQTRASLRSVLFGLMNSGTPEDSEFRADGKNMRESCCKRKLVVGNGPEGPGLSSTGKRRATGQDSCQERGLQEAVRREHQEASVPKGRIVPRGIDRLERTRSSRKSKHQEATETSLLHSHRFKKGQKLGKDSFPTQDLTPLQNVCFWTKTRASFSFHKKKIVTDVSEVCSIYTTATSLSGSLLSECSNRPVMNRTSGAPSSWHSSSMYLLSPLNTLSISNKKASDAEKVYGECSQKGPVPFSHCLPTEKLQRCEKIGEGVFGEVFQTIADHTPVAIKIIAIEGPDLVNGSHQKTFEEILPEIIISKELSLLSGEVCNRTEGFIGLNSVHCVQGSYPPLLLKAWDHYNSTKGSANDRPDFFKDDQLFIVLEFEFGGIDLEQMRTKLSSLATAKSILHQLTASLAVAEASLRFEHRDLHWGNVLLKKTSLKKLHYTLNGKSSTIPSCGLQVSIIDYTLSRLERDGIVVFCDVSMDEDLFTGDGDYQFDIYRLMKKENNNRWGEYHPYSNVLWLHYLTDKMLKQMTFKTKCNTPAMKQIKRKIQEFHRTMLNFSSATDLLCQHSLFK

[5] = Half life in human liver S9 fraction at 0.3 uM incubated up to 120 mins at 37 degC in presence of NADP+/UDPGA by LC-MS/MS analysis; type: ADME, subcellular
Outline: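 Phase I and phase II metabolic stability was tested in S9 fraction from human liver homogenate. Samples were taken at several time points, and the remaining parent compound was quantified by LC-MS/MS to give a metabolic half-life.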

[6] = molecular target: Cyclin-dependent kinase 5/CDK5 activator 1 (Homo sapiens) (UniProt Q00535+Q15078); experiment: Inhibition of recombinant human CDK5/p25 expressed in baculovirus expression system at 2 uM by Z'-LYTE assay
HeLa [7] = experiment: Cytotoxicity against human HeLa cells assessed as cell viability at 10 uM by XTT assay; type: functional; settings: read-out: Activity
[8] = molecular target: Myosin light chain kinase 2, skeletal/cardiac muscle (Homo sapiens) (UniProt Q9H1R3); experiment: Inhibition of recombinant human MLCK2 expressed in Baculovirus expression system at 2 uM by Lantha-screen assay
HeLa [9] = experiment: Cytotoxicity against human HeLa cells assessed as cell viability at 3 uM by XTT assay; type: functional; settings: read-out: Activity
[10] = molecular target: Serine/threonine-protein kinase pim-1 (Homo sapiens) (UniProt P11309); experiment: Inhibition of recombinant human PIM1 expressed in Baculovirus expression system at 2 uM by Z'-LYTE assay
HeLa [11] = experiment: Cytotoxicity against human HeLa cells assessed as cell viability at 1 uM by XTT assay; type: functional; settings: read-out: Activity
[12] = molecular target: SRSF protein kinase 1 (Homo sapiens) (UniProt Q96SB4); experiment: Inhibition of recombinant human SRPK1 expressed in Baculovirus expression system at 2 uM by Z'-LYTE assay
[13] = molecular target: T2, Dual specificity tyrosine-phosphorylation-regulated kinase 1A (Homo sapiens, UniProt Q13627); experiment: Inhibition of recombinant human Dyrk1A expressed in Baculovirus expression system at 2 uM by Z'-LYTE assay
[14] = molecular target: T3, Serine/threonine-protein kinase haspin (Homo sapiens, UniProt Q8TF76); experiment: Inhibition of recombinant human Haspin expressed in Baculovirus expression system by Adapta assay
T3 sequence (Q8TF76 whole entry): T1 sequence (whole entry)

[15] = molecular target: T2, Dual specificity tyrosine-phosphorylation-regulated kinase 1A; experiment: Inhibition of Dyrk1A in human HeLa cells transfected with GFP-SF3b1-NT assessed as decrease in SF3B1 phosphorylation at Thr434 after 18 hrs by Western blot analysis; type: cell-based
Outline: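 HeLa cells were transiently transfected with a GFP-SF3b1 expression vector, then treated with compound. Read-out was phosphorylation of SF3b1 at Thr434, which serves as a marker of endogenous Dyrk1A activity in the cell.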

[16] = molecular target: T2, Dual specificity tyrosine-phosphorylation-regulated kinase 1A; experiment: Inhibition of recombinant human Dyrk1A expressed in Baculovirus expression system by Z'-LYTE assay
[17] = molecular target: T4, Serine/threonine-protein kinase 17A (Homo sapiens) (UniProt Q9UEE5); experiment: Inhibition of recombinant human STK17A expressed in Baculovirus expression system at 2 uM by Lantha-Screen assay
T4 sequence (whole entry): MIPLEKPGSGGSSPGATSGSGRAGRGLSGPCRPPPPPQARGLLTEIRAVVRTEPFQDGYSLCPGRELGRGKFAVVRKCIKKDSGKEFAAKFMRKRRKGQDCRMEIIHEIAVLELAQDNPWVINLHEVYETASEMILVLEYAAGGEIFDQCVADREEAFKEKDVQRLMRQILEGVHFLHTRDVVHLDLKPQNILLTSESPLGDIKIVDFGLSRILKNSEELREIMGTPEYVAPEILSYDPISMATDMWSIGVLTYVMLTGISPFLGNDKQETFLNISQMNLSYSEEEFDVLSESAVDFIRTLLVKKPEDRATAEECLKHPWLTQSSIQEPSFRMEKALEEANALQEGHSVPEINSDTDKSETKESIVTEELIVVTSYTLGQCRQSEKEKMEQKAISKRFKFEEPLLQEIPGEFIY

[18] = molecular target: Homeodomain-interacting protein kinase 1 (Homo sapiens) (UniProt Q86Z02); experiment: Inhibition of recombinant human HIPK1 expressed in Baculovirus expression system at 2 uM by Z'-LYTE assay
[19] = molecular target: BDNF/NT-3 growth factors receptor (Homo sapiens) (UniProt Q16620); experiment: Inhibition of recombinant human TRKB expressed in Baculovirus expression system at 2 uM by Z'-LYTE assay
[20] = molecular target: T5, Dual specificity tyrosine-phosphorylation-regulated kinase 2 (Homo sapiens, UniProt Q92630); experiment: Inhibition of recombinant human Dyrk2 (unknown origin) at 2 uM by Lantha-screen assay
T5 sequence (Q92630 whole entry): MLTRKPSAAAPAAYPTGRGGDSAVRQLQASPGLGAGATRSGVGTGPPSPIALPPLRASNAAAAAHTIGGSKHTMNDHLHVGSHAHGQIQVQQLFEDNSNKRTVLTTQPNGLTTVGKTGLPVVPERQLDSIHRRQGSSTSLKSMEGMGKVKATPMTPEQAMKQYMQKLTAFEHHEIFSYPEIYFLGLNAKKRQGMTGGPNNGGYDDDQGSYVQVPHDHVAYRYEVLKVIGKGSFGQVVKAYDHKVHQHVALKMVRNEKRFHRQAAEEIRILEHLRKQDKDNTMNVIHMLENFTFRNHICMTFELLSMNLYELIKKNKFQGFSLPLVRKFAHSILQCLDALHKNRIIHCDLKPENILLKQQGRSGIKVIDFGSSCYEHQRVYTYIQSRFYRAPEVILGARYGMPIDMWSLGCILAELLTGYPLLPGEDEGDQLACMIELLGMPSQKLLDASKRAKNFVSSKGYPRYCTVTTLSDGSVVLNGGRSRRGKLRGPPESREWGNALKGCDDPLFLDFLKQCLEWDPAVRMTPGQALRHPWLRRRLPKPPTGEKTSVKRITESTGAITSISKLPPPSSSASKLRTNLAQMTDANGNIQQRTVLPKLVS

[21] = molecular target: Dual specificity protein kinase CLK2 (Homo sapiens) (UniProt P49760); experiment: Inhibition of recombinant human Clk2 expressed in Baculovirus expression system at 2 uM by Z'-LYTE assay
[22] = molecular target: T2, Dual specificity tyrosine-phosphorylation-regulated kinase 1A; experiment: Inhibition of recombinant full length human Dyrk1A expressed in Baculovirus expression system using KKISGRLSPIMTEQ as substrate in presence of ATP
[23] = molecular target: Dual specificity protein kinase CLK1 (Homo sapiens, UniProt P49759); experiment: Inhibition of recombinant human Clk1 expressed in Escherichia coli at 2 uM by Z'-LYTE assay
[24] = Half life in Sprague-Dawley rat liver microsomes at 0.5 uM by LC-MS/MS analysis; type: ADME, microsome
HeLa [25] = experiment: Cytotoxicity against human HeLa cells after 72 hrs by CellTiter-Blue assay; type: functional, cell-based

Sequence of Dual specificity tyrosine-phosphorylation-regulated kinase 1B (Q9Y463 whole entry): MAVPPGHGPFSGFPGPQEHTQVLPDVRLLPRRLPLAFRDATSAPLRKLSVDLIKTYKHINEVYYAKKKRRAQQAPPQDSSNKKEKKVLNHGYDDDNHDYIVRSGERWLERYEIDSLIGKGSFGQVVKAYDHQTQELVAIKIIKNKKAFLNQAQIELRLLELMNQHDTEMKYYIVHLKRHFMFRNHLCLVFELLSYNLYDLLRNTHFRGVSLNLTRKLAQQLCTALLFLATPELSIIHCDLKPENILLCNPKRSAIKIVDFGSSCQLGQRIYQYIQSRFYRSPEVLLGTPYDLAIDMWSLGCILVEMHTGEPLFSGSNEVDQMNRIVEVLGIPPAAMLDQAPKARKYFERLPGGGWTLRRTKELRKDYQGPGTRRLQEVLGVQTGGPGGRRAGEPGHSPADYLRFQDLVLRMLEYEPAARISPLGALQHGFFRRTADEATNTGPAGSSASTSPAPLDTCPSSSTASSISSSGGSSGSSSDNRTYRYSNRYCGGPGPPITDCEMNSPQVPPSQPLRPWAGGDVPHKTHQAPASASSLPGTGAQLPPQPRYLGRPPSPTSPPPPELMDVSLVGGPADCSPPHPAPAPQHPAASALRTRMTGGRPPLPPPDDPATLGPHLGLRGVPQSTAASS
Sequence of Dual specificity protein kinase CLK2 (Homo sapiens) (P49760 whole entry, looked up): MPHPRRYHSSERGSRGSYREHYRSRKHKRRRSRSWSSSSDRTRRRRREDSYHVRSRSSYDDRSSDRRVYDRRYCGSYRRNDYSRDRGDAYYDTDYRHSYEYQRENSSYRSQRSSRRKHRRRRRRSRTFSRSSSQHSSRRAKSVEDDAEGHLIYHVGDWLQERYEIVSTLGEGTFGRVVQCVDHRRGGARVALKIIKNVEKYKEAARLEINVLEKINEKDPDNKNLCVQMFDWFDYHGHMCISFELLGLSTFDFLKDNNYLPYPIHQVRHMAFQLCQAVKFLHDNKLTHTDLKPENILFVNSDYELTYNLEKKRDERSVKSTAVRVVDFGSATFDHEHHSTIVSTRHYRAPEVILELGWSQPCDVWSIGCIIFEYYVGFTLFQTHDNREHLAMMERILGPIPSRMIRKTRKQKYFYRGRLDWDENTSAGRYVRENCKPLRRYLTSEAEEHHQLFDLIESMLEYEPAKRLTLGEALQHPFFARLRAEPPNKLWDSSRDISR
Sequence of BDNF/NT-3 growth factors receptor (Homo sapiens) (Q16620 32-822 limits assumed): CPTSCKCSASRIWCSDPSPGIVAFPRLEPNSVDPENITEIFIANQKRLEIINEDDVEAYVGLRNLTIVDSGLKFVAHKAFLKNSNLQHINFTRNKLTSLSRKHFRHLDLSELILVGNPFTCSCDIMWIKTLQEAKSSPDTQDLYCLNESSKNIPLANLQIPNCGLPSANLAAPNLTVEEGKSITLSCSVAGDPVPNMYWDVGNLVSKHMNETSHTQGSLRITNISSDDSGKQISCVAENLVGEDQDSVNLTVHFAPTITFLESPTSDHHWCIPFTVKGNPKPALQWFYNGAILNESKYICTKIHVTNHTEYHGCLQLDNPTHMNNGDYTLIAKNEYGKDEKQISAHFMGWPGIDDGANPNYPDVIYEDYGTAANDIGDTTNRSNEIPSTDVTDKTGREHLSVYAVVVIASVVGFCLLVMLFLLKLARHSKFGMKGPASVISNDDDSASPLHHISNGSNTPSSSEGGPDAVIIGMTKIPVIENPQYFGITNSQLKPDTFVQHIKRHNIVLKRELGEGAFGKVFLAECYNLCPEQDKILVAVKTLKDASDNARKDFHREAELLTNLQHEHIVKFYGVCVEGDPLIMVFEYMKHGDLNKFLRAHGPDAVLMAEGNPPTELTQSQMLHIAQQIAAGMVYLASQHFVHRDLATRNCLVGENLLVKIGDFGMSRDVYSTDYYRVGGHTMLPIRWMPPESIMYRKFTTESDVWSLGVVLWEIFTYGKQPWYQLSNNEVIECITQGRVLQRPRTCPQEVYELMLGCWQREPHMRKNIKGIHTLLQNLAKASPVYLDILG
Sequence of Myosin light chain kinase 2, skeletal/cardiac muscle (Homo sapiens) (Q9H1R3 whole entry): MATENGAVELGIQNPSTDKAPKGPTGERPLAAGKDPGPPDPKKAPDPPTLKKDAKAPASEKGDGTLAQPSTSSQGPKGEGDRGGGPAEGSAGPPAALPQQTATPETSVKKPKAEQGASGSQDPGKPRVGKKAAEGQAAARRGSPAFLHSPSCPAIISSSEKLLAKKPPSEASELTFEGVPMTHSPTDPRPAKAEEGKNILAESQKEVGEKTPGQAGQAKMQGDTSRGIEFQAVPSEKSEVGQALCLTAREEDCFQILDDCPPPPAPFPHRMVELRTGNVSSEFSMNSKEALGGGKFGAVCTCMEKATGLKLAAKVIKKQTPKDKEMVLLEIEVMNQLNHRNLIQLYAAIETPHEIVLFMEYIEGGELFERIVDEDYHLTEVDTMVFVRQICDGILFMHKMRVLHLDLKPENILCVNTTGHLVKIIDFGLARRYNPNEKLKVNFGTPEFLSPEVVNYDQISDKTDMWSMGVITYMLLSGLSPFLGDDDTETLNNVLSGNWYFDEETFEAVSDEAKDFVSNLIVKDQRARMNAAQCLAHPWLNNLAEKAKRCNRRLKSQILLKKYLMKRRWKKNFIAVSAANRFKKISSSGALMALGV
Sequence of SRSF protein kinase 1 (Homo sapiens) (Q96SB4 whole entry): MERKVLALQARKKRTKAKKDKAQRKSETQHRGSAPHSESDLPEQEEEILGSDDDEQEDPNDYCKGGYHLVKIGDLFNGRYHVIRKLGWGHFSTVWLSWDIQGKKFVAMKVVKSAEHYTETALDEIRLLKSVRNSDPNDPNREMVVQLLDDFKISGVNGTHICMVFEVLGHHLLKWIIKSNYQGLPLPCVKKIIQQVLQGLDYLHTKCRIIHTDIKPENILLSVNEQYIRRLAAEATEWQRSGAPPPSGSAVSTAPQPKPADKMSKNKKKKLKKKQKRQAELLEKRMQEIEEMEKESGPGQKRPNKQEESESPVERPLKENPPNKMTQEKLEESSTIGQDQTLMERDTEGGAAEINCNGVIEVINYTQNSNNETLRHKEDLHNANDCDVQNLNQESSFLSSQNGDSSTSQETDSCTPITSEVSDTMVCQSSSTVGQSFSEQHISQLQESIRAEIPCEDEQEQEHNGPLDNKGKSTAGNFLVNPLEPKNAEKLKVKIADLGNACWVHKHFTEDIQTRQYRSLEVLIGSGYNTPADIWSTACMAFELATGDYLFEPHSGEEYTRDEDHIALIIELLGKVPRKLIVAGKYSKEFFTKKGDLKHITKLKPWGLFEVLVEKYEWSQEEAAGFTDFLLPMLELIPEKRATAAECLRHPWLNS
Sequence of Homeodomain-interacting protein kinase 1 (Homo sapiens) (Q86Z02 whole entry, looked up): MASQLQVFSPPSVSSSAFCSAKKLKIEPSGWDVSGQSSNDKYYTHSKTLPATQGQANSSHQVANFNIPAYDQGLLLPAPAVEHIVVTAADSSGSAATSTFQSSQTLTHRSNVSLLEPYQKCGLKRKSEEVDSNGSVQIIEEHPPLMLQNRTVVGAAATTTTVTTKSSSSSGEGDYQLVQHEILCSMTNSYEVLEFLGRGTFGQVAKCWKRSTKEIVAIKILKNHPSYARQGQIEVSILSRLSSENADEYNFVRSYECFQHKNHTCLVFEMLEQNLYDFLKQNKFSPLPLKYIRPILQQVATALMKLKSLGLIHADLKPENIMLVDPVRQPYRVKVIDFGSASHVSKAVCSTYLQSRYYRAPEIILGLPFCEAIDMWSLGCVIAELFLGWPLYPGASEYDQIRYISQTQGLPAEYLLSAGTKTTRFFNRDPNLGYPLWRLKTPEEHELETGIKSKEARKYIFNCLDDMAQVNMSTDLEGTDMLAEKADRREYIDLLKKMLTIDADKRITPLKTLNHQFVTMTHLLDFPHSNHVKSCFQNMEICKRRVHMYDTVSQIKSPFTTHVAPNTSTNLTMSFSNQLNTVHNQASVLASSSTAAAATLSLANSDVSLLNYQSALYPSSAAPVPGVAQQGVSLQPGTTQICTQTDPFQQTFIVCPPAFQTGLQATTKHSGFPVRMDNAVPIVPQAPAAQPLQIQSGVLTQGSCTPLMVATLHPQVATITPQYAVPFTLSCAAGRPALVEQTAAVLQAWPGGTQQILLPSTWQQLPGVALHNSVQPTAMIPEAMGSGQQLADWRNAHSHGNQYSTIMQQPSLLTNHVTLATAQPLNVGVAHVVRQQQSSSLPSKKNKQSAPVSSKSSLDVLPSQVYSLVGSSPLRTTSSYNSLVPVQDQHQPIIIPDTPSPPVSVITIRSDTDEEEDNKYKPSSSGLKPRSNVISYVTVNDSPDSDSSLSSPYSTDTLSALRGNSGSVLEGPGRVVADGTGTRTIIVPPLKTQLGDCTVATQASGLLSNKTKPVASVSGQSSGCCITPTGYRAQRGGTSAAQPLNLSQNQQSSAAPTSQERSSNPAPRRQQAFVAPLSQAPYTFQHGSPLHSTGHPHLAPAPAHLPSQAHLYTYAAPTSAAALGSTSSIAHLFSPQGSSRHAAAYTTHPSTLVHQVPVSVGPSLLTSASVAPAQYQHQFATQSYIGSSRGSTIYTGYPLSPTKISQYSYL
Sequence of Dual specificity protein kinase CLK1 (P49759 whole entry): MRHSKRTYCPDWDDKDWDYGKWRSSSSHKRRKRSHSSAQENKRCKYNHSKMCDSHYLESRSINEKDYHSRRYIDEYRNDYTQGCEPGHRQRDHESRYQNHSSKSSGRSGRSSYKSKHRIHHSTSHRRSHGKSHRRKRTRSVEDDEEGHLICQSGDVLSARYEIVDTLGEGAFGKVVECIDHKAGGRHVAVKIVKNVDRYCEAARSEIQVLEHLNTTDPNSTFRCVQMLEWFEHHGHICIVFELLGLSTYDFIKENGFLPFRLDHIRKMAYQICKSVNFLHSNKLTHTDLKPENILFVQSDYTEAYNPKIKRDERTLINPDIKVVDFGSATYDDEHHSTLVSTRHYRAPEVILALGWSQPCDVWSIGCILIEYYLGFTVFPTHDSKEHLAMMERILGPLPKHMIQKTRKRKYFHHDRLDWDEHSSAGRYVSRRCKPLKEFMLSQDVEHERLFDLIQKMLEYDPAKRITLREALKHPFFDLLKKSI

Q: For `O=C(Cc1ccccc1)Nc1cncc(-c2cc(-c3cccnc3)cs2)c1`, which IC50 [1] is on record?
A: Its IC50 is 326 nM.

Q: Which IC50 (HeLa [2]) does the source give for `COc1ccc2c(c1)[nH]c1c(C)nccc12` [HARMINE] here?
A: The IC50 was 8000 nM.

Q: Which inhibition [3] does the source give for `O=C(Cc1ccc(F)cc1)Nc1cncc(-c2cc(-c3cccnc3)cs2)c1` here?
A: The inhibition was 4%.

Q: And the IC50 [1]?
A: Its IC50 is 383 nM.

Q: And the inhibition [4]?
A: The inhibition was 95%.

Q: And the half-life at 0.3 µM [5]?
A: Its half-life at 0.3 µM is 1.97 h.

Q: What about the inhibition [6] of the same compound?
A: Its inhibition is 0%.

Q: And the viability at 10 µM (HeLa [7])?
A: The viability at 10 µM was 88%.

Q: What about the inhibition [8] of the same compound?
A: The inhibition was 9.8%.

Q: And the viability at 3 µM (HeLa [9])?
A: The viability at 3 µM was 97%.

Q: And the inhibition [10]?
A: Its inhibition is 8%.

Q: And the viability at 1 µM (HeLa [11])?
A: The viability at 1 µM was 99%.

Q: And the inhibition [12]?
A: Its inhibition is 2%.

Q: What about the inhibition [13] of the same compound?
A: The inhibition was 87%.

Q: And the IC50 [14]?
A: The IC50 was 36 nM.

Q: What about the IC50 [15] of the same compound?
A: The IC50 was 79 nM.

Q: And the IC50 [16]?
A: Its IC50 is 14.3 nM.

Q: And the inhibition [17]?
A: Its inhibition is 60%.

Q: And the inhibition [18]?
A: The inhibition was 0%.

Q: What about the inhibition [19] of the same compound?
A: Its inhibition is 10%.

Q: What about the inhibition at 2 µM [20] of the same compound?
A: The inhibition at 2 µM was 40%.

Q: What about the inhibition [21] of the same compound?
A: The inhibition was 19%.

Q: And the IC50 [22]?
A: Its IC50 is 14.3 nM.

Q: What about the inhibition at 2 µM [23] of the same compound?
A: The inhibition at 2 µM was 40%.

Q: With `O=C(Nc1cncc(-c2cc(-c3cccnc3)cs2)c1)c1c(F)cc(F)cc1F` as the compound, how does the IC50 [1] read?
A: The IC50 was 298 nM.

Q: What about the half-life at 0.3 µM [5] of the same compound?
A: The half-life at 0.3 µM was 2.05 h.

Q: Which IC50 [1] does the source give for `Nc1ccc(-c2cc(-c3cccnc3)cs2)cn1` here?
A: The IC50 was 251 nM.

Q: With `Nc1cncc(-c2csc(-c3cccnc3)c2)c1` as the compound, how does the IC50 [1] read?
A: The IC50 was 130 nM.

Q: Which viability at 1 µM (HeLa [11]) does the source give for `CN[C@@H]1C[C@H]2O[C@@](C)([C@@H]1OC)n1c3ccccc3c3c4c(c5c6ccccc6n2c5c31)C(=O)NC4` [STAUROSPORINE] here?
A: Its viability at 1 µM is 33%.

Q: With `c1cncc(-c2cc(-c3cncs3)cs2)c1` as the compound, how does the half-life at 0.5 µM [24] read?
A: The half-life at 0.5 µM was 0.45 h.

Q: For `Oc1ccc(-c2nc3ccc4[nH]ncc4c3c3c2CCCC3)c(F)c1`, which IC50 (HeLa [25]) is on record?
A: The IC50 was 4800 nM.

Q: With `Nc1cncc(-c2cc(-c3cccnc3)cs2)c1` as the compound, how does the IC50 [1] read?
A: The IC50 was 154 nM.

Q: For `C[C@]12CC[C@H]3[C@@H](CCC4=CC(=O)CC[C@@]43C)[C@@H]1CC[C@@H]2O` [TESTOSTERONE], which half-life at 0.3 µM [5] is on record?
A: Its half-life at 0.3 µM is 0.142 h.

From ChEMBL document CHEMBL4261587 (Eur J Med Chem, 2018)
